# Assay results reported in ChEMBL document CHEMBL5104176 (J Med Chem, 2022).
# Calls of active or inactive are those of the source. The calls are words filed in the database; no cut-off is given here.
# Assays:
# [1] = target: D(2) dopamine receptor (Homo sapiens, UniProt P14416); experiment: Displacement of [3H]N-methylspiperone from human D2L receptor expressed in HEK293T cell membrane incubated for 1 hr by MicroBeta scintillation counting method; format: cell membranes
# Procedure, shortened: (§1)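 Membranes from stably transfected HEK293 cells (hD2L, hD3 or hD4.4), 20 μg (D2, D3) or 30 μg (D4) protein/well. Incubated 1 h at room temperature in EBSS binding buffer, pH 7.4, with 0.4 nM [3H]N-methylspiperone and 10 half-log dilutions in triplicate. 10 μM (+)-butaclamol defines nonspecific binding. GF filtration, scintillation counting.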
# [2] = Selectivity ratio of Ki for displacement of [3H]N-methylspiperone from human D3R expressed in HEK293T cell membrane to Ki for displacement of [3H]N-methylspiperone from human D4.4 receptor expressed in HEK293T cell membrane
# [3] = Selectivity ratio of Ki for displacement of [3H]N-methylspiperone from human D2L receptor expressed in HEK293T cell membrane to Ki for displacement of [3H]N-methylspiperone from human D4.4 receptor expressed in HEK293T cell membrane
# [4] = target: T1, D(4) dopamine receptor (Homo sapiens, UniProt P21917); experiment: Displacement of [3H]N-methylspiperone from human D4.4 receptor expressed in HEK293T cell membrane incubated for 1 hr by MicroBeta scintillation counting method; format: cell membranes
# T1 sequence (P21917 whole entry): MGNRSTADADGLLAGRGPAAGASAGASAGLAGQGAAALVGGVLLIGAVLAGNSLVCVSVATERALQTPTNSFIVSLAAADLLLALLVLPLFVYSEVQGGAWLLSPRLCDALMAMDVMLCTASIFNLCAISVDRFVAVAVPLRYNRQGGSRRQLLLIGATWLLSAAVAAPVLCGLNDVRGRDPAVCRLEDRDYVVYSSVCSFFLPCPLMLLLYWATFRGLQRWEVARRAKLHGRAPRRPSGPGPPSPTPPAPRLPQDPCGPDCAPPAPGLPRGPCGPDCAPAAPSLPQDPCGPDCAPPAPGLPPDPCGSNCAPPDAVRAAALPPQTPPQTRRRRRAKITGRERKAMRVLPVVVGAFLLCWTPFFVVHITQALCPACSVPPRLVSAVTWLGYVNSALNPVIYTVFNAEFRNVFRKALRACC
# [5] = target: D(3) dopamine receptor (Homo sapiens, UniProt P35462); experiment: Displacement of [3H]N-methylspiperone from human D3R receptor expressed in HEK293T cell membrane incubated for 1 hr by MicroBeta scintillation counting method; format: cell membranes
# Procedure, shortened: as §1, with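 “counting. Ki by Cheng–Prusoff from ≥3 experiments; selectivity is the Ki ratio.” for “counting.”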
# [6] = target: T2, D(4) dopamine receptor (Homo sapiens) (UniProt P21917); experiment: Agonist activity at D4R (unknown origin) expressed in human HEK293T cells assessed as G0 protein activation measured after 2.5 mins by BRET assay relative to control; format: functional, cell-based; conditions: filed as agonist
# T2 sequence (whole entry): T1 sequence (P21917 whole entry)
# Procedure, shortened: (§2)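 Transiently transfected HEK293T cells (15 μg plasmid cDNA, polyethyleneimine, 6 h, assayed after 48 h). Gαi1 or GαoA fused to RLuc8 and Gγ2 to mVenus for G protein activation; D4 receptor fused to RLuc8 and β-arrestin to mVenus for recruitment. About 2×10^5 cells/well in PBS with 0.1% glucose and 200 μM Na bisulfite. Coelenterazine H 5 μM. Read 530/485 nm; RLuc8-only background subtracted.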
# [7] = target: T2, D(4) dopamine receptor (Homo sapiens); experiment: Agonist activity at D4R (unknown origin) expressed in human HEK293T cells assessed as Gi protein activation measured after 2.5 mins by BRET assay relative to control; format: functional, cell-based; conditions: filed as agonist; procedure, shortened: as §2
# [8] = target: T2, D(4) dopamine receptor (Homo sapiens); experiment: Agonist activity at D4R (unknown origin) expressed in human HEK293T cells assessed as beta arrestin-2 recruitment measured after 2.5 mins by BRET assay relative to control; format: functional, cell-based; conditions: filed as agonist; procedure, shortened: as §2
# [9] = tested on: GSC#83; experiment: Cytotoxicity against human GSC#83 cells assessed as reduction in cell viability at 5 to 50 uM incubated for 24 hrs by MTS assay; format: functional, cell-based; conditions: dose 5-50 µM
# Procedure, shortened: (§3)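 Cells seeded at 5,000/well and grown to 80% confluence: T98 and U251 in EMEM with 10% serum; GSC#83 as spheres in serum-free DMEM/F12 with EGF and bFGF. Treated 24 h at 5–50 μM in DMSO, with a DMSO vehicle control. MTS reagent added and formazan absorbance read at 490 nm. n = 6; two-way ANOVA.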
# [10] = tested on: GSC#83; experiment: Cytotoxicity against human GSC#83 cells assessed as reduction in cell viability at 10 uM incubated for 24 hrs by MTS assay; format: functional, cell-based; procedure, shortened: as §3
# [11] = tested on: T98G; experiment: Cytotoxicity against human T98G cells assessed as reduction in cell viability at 10 uM incubated for 24 hrs by MTS assay; format: functional, cell-based; procedure, shortened: as §3
# [12] = tested on: U-251; experiment: Cytotoxicity against human U-251 cells assessed as reduction in cell viability at 10 uM incubated for 24 hrs by MTS assay; format: functional, cell-based; procedure, shortened: as §3
# [13] = tested on: U-251; experiment: Cytotoxicity against human U-251 cells assessed as reduction in cell viability at 5 to 50 uM incubated for 24 hrs by MTS assay; format: functional, cell-based; conditions: dose 5-50 µM; procedure, shortened: as §3
# [14] = tested on: T98G; experiment: Cytotoxicity against human T98G cells assessed as reduction in cell viability at 5 to 50 uM incubated for 24 hrs by MTS assay; format: functional, cell-based; conditions: dose 5-50 µM; procedure, shortened: as §3
# [15] = target: T1, D(4) dopamine receptor; experiment: Displacement of [3H]7-OH-DPAT from human D4.4 receptor expressed in HEK293T cell membrane incubated for 1.5 hrs by MicroBeta scintillation counting method; format: cell membranes
# Procedure, shortened: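 Fresh membranes from HEK293 cells stably expressing hD4.4 (about 50–60 μg protein/well) in 50 mM Tris, 10 mM MgCl2, 1 mM EDTA, pH 7.4. Radioligand was 3 nM final; incubation 1.5 h at room temperature. Nonspecific binding was set with 10 μM (+)-butaclamol; DMSO was 3% final. Ten half-log dilutions were run in triplicate, then filtered. Ki came from IC50 by Cheng–Prusoff, from at least three independent experiments.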
# Sequence of D(3) dopamine receptor (P35462 whole entry): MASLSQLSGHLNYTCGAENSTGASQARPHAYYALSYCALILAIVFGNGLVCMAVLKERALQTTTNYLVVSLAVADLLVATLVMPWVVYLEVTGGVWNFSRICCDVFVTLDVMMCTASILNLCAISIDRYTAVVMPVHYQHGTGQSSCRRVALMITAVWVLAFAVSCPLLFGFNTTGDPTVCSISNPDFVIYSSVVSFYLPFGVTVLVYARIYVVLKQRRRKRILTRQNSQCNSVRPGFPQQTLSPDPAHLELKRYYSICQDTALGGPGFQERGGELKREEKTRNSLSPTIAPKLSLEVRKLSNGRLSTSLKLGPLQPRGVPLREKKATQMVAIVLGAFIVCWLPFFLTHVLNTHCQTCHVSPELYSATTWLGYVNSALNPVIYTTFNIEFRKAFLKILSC
# Sequence of D(2) dopamine receptor (P14416 whole entry): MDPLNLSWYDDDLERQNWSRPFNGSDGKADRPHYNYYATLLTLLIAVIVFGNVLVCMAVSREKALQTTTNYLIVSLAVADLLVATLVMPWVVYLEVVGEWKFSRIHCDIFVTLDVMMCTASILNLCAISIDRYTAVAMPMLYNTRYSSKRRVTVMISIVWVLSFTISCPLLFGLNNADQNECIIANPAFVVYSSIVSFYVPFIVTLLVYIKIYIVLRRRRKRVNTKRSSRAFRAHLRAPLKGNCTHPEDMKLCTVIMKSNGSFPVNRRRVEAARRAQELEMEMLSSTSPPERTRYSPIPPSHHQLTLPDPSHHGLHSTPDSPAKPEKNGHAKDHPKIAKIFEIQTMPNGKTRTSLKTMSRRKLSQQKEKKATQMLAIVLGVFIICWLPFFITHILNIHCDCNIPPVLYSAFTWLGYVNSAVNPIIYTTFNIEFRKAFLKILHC
SMILES,Ki [1],Ratio Ki [2],Ratio Ki [3],Ki [4],Ki [5],other results
c1ccc(N2CCN(CCCc3nc4ccccc4o3)CC2)cc1,1700 nM,22,46,37.2 nM,813 nM,–
O=C1CCc2ccccc2N1CCCN1CCN(c2ncccn2)CC1,3980 nM,513,891,4.47 nM,2290 nM,–
NCCc1ccc(O)c(O)c1,–,–,–,–,–,Emax [6]: 100%; Emax [7]: 100%; Emax [8]: 100%
O=C1CCc2ccccc2N1CCCCN1CCN(c2ccccc2)CC1,1120 nM,19,263,4.27 nM,81.3 nM,–
Cc1cccc(N2CCN(CCCN3C(=O)CCc4ccccc43)CC2)c1,1450 nM,447,813,1.78 nM,794 nM,–
O=C1CCc2ccccc2N1CCCN1CCN(c2ccc(Cl)cc2Cl)CC1,550 nM,744,827,0.676 nM,501 nM,–
Fc1ccc(N2CCN(CCC3OCCc4ccccc43)CC2)cc1 (stereo not drawn),–,–,–,–,–,Activity [9]: Active; Activity [10]: Active; Activity [11]: Active; Activity [12]: Active; Activity [13]: Active; Activity [14]: Active
O=C1CCc2ccccc2N1CCCN1CCN(c2ccccc2Cl)CC1,138 nM,100,229,0.603 nM,60.3 nM,Ki [15]: 0.513 nM
c1ccc(N2CCN(CCCn3ccc4ccccc43)CC2)cc1,724 nM,257,380,1.91 nM,490 nM,–
c1ccc(N2CCN(CCCN3CCCc4ccccc43)CC2)cc1,708 nM,214,269,2.63 nM,562 nM,–
COc1ccccc1N1CCN(CCCN2C(=O)CCc3ccccc32)CC1,81.3 nM,162,132,0.617 nM,100 nM,–
c1ccc(N2CCN(CCCn3cnc4ccccc43)CC2)cc1,12000 nM,719,977,12.3 nM,8910 nM,–
Cn1nnc2c(C(N)=O)ncn2c1=O,–,–,–,–,–,Activity [9]: Active; Activity [10]: Active; Activity [11]: Active; Activity [12]: Active; Activity [13]: Active; Activity [14]: Active
CCCCC1CCN(CCCN2C(=O)CCc3ccccc32)CC1,–,631,691,–,–,–
